This note sets out measurements from ChEMBL document CHEMBL1149129, “Design and synthesis of 3'- and 5'-O-(3-benzenesulfonylfuroxan-4-yl)-2'-deoxyuridines: biological evaluation as hybrid nitric oxide donor-nucleoside anticancer agents” (2004).

Assay [1] is described as follows: In vitro percent nitric oxide released from the test compound was determined as the percent of nitrite (NO2-) produced in phosphate buffered saline at 1 hr. It is filed as functional. An outline of the steps: (§1)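 Compound (2 mM solution) in 0.1 M phosphate buffer, pH 7.4, without L-cysteine was incubated at 37 °C for 1 or 16 h in the absence of air. It was then exposed to air for 10 min at 25 °C and mixed with an equal volume of Griess reagent (sulfanilamide/N-naphthylethylenediamine). A540 was read after 10 min. Percent NO, as nitrite, came from a 0–100 µM sodium nitrite standard curve (±SEM, n = 3).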

For a further assay, the system named is KBALB-STK. Briefly: In vitro cell cytotoxicity was determined against KBALB-STK cell line. The class given is functional. To be noted: Mus musculus. In outline:
(§2)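 Murine KBALB or KBALB-STK cells, or Hs578Bst human fibroblasts, were grown in complete DMEM with 10% FBS and seeded at 8×10^2 cells/well. After 24 h at 37 °C in 5% CO2, compound in medium was added for 3 days. MTT was added for 4 h, formazan dissolved in DMSO, and blank-corrected A540 read. CC50 is 50% of control A540 (mean, n = 6).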

The subject of assay [2] is 143B. Briefly: In vitro cell cytotoxicity was determined against 143B cell line. It is filed as functional. To be noted: Homo sapiens. In outline:
(§3)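 Human 143B or 143B-LTK cells were grown in complete MEME with 10% FBS and seeded at 8×10^2 cells/well. After 24 h at 37 °C in 5% CO2, compound in medium was added and cells were incubated 3 days. Viability was read by MTT (4 h), with formazan dissolved in DMSO and A540 corrected for blanks. CC50 is the concentration cutting A540 to 50% of control (mean, n = 6).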

Assay [3] in a line: In vitro percent nitric oxide released from the test compound was determined as the percent of nitrite (NO2-) produced in the present of L-cysteine in Phosphate buffer saline at 1 hr. It is filed as functional. An outline of the steps: (§4)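 Equal volumes of 0.2 mM compound and freshly prepared 3.6 mM L-cysteine, each in 0.1 M phosphate buffer, pH 7.4, were mixed and incubated at 37 °C for 1 or 16 h in the absence of air. After 10 min air exposure at 25 °C, an equal volume of Griess reagent was added and A540 read after 10 min. Nitrite was quantified against a 0–100 µM NaNO2 curve (±SEM, n = 3).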

In the next assay the test system is KBALB cell line. In words: In vitro cell cytotoxicity was determined against KBALB cell line. It is filed as functional. To be noted: Mus musculus. In outline: as §2
Assay [4] is described as follows: In vitro percent nitric oxide released from the test compound was determined as the percent of nitrite (NO2-) produced in the present of L-cysteine in Phosphate buffer saline at 16 hr. The class given is functional. In outline:
as §4

Assay [5] concerns 143B. In words: In vitro cell cytotoxicity was determined against 143B-LTK cell line. The note with it: Homo sapiens. The class given is functional. An outline of the steps:
as §3

Assay [6] is described as follows: In vitro percent nitric oxide released from the test compound was determined as the percent of nitrite (NO2-) produced in phosphate buffered saline at 16 hr. It is filed as functional. In outline: as §1
The test system of a further assay is EMT6. Briefly: In vitro cell cytotoxicity was determined against EMT-6 cell line. The note with it: Mus musculus. The class given is functional. In outline:
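Murine EMT-6 cells in complete Waymouth medium with 12.5% FBS were plated at 8×10^2 cells/well and preincubated 24 h (37 °C, 5% CO2). Compound in medium was then given for 3 days. MTT reduction was measured over 4 h, with DMSO solubilization and blank-corrected absorbance at 540 nm. CC50 is the concentration reducing A540 to 50% of control (mean, n = 6).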

The test system of the next assay is Hs578Bst (Homo sapiens). In words: In vitro cell cytotoxicity was determined against Hs 578.Bst cell line.

A word on the CC50: it is the concentration that lowers cell viability or growth by half. Lower therefore signals greater toxicity to the cells. On to `O=[N+]([O-])O[C@H]1CO[C@H]2[C@@H]1OC[C@H]2O[N+](=O)[O-]` [ISOSORBIDE DINITRATE], for which the NO release in assay [1] was determined as 3.5%; in assay [3], 1.9%; in [4], 2.6%; in [6] it was 24%. The CC50 with KBALB-STK stood at 10 µM; in the assay on 143B [2], 7000 µM; in the assay with KBALB cell line it was 97000 nM; with 143B [5], 7400 µM; in the assay with EMT6 it was 380000 nM.
As to `O=c1[nH]c(=O)n([C@H]2C[C@H](O)[C@@H](COc3no[n+]([O-])c3S(=O)(=O)c3ccccc3)O2)cc1I`, the CC50 in the assay with Hs578Bst (Homo sapiens) amounted to 0.8 µM; in the assay with KBALB-STK, 0.92 µM; with 143B [2], 0.54 µM; in the assay with KBALB cell line, 920 nM; in the assay on 143B [5], 0.71 µM; in the assay with EMT6, 1000 nM. Also, the NO release amounted to 9.8% in [1], 28.3% in [3], 71.9% in assay [4] and 9.9% in assay [6].
Regarding `Cc1cn([C@H]2C[C@H](O)[C@@H](CO)O2)c(=O)[nH]c1=O` [DOXRIBTIMINE], the CC50 was 650 µM with KBALB-STK, 600 µM in the assay on 143B [2], 970000 nM in the assay on KBALB cell line and 700 µM with 143B [5].
As to `O=c1[nH]c(=O)n([C@H]2C[C@H](Oc3no[n+]([O-])c3S(=O)(=O)c3ccccc3)[C@@H](CO)O2)cc1F`, the CC50 with Hs578Bst (Homo sapiens) was found to be 4.4 µM; in the assay on KBALB-STK, 0.84 µM; in the assay with 143B [2], 0.24 µM; with KBALB cell line, 2000 nM; in the assay on 143B [5], 0.84 µM; in the assay on EMT6, 2000 nM. In addition, the NO release in [1] was found to be 0.4%; in assay [3], 41.5%; in assay [4] it was 73.9%; in [6], 0.2%.
On to `O=c1[nH]c(=O)n([C@H]2C[C@H](O)[C@@H](CO)O2)cc1I` [IDOXURIDINE], for which the 50% cytotoxic concentration (CC50) with KBALB-STK is 8.8e-05 µM; in the assay on 143B [2] it was 90 µM; in the assay on KBALB cell line, 0.06 nM; with 143B [5] it was 100 µM; in the assay on EMT6, 0.009 nM.
Take `O=S(=O)(c1ccccc1)c1no[n+]([O-])c1S(=O)(=O)c1ccccc1`: the CC50 in the assay on Hs578Bst (Homo sapiens) was determined as 0.1 µM; in the assay with KBALB-STK, 0.6 µM; in the assay with 143B [2] it was 0.04 µM; with KBALB cell line, 520 nM; with 143B [5], 0.028 µM; with EMT6 it was 100 nM. The NO release in assay [1] amounted to 0.2%; in assay [3], 22.7%; in assay [4] it was 38.8%; in [6] it was 0.4%.
On to `Cc1cn([C@H]2C[C@H](Oc3no[n+]([O-])c3S(=O)(=O)c3ccccc3)[C@@H](CO)O2)c(=O)[nH]c1=O`, for which the CC50 is 2 µM with Hs578Bst (Homo sapiens); 1 µM in the assay on KBALB-STK; 0.72 µM in the assay with 143B [2]; 560 nM in the assay on KBALB cell line; 0.88 µM in the assay with 143B [5]; 2400 nM in the assay with EMT6. The NO release in [1] turned out to be 1.4%; in assay [3] it was 39.5%; in [4], 77.3%; in [6], 0.4%.
As to `O=c1[nH]c(=O)n([C@H]2C[C@H](O)[C@@H](COc3no[n+]([O-])c3S(=O)(=O)c3ccccc3)O2)cc1F`, the CC50 in the assay on Hs578Bst (Homo sapiens) was 0.076 µM; in the assay with KBALB-STK, 0.06 µM; in the assay with 143B [2] it was 3.2 µM; with KBALB cell line, 48 nM; in the assay with 143B [5] it was 2 µM; with EMT6, 60 nM. The NO release in assay [1] amounted to 0.8%; in assay [3] it was 41.6%; in assay [4] it was 68.7%; in [6], 0.7%.
As to `O=c1[nH]c(=O)n([C@H]2C[C@H](Oc3no[n+]([O-])c3S(=O)(=O)c3ccccc3)[C@@H](CO)O2)cc1C(F)(F)F`, the CC50 came to 4.4 µM in the assay on Hs578Bst (Homo sapiens); 2 µM with KBALB-STK; 0.52 µM in the assay with 143B [2]; 3200 nM in the assay on KBALB cell line; 0.48 µM with 143B [5]; 880 nM in the assay on EMT6. Moreover, the NO release turned out to be 0.3% in [1], 48.3% in [3], 78.5% in assay [4] and 0.4% in assay [6].
As for `COc1no[n+]([O-])c1S(=O)(=O)c1ccccc1`, the CC50 in the assay on Hs578Bst (Homo sapiens) turned out to be 0.68 µM; in the assay with KBALB-STK, 0.44 µM; in the assay on 143B [2], 0.07 µM; in the assay on KBALB cell line, 480 nM; in the assay on 143B [5], 0.32 µM; in the assay with EMT6 it was 560 nM. The NO release in [1] came to 1.1%; in [3], 12.3%; in assay [4], 44.8%; in assay [6], 1%.
For the compound `O=c1ccn([C@H]2C[C@H](O)[C@@H](COc3no[n+]([O-])c3S(=O)(=O)c3ccccc3)O2)c(=O)[nH]1`, the CC50 in the assay with Hs578Bst (Homo sapiens) came out at 4.8 µM; in the assay on KBALB-STK, 5.4 µM; in the assay with 143B [2] it was 3.3 µM; with KBALB cell line it was 4600 nM; with 143B [5] it was 6.3 µM; in the assay on EMT6, 750 nM. Besides, the NO release in [1] was 1.5%; in assay [3] it was 46%; in assay [4] it was 77.9%; in assay [6], 0.2%.
Consider `O=c1[nH]c(=O)n([C@H]2C[C@H](Oc3no[n+]([O-])c3S(=O)(=O)c3ccccc3)[C@@H](CO)O2)cc1I`, for which the CC50 turned out to be 0.8 µM in the assay on Hs578Bst (Homo sapiens); 0.4 µM in the assay with KBALB-STK; 0.56 µM in the assay on 143B [2]; 380 nM in the assay with KBALB cell line; 1.3 µM with 143B [5]; 80 nM with EMT6. Moreover, the NO release in assay [1] turned out to be 1.2%; in assay [3], 39.8%; in assay [4] it was 74.8%; in assay [6] it was 0.4%.
Regarding `O=c1[nH]c(=O)n([C@H]2C[C@H](O)[C@@H](CO)O2)cc1F` [FLOXURIDINE], the CC50 with KBALB-STK came out at 100 µM; in the assay with KBALB cell line it was 95000 nM.
Regarding `O=c1ccn([C@H]2C[C@H](Oc3no[n+]([O-])c3S(=O)(=O)c3ccccc3)[C@@H](CO)O2)c(=O)[nH]1`, the CC50 with Hs578Bst (Homo sapiens) is 4.8 µM; with KBALB-STK, 1.7 µM; in the assay on 143B [2], 0.96 µM; in the assay on KBALB cell line, 790 nM; in the assay with 143B [5] it was 2.9 µM; in the assay with EMT6 it was 80 nM. Moreover, the NO release in assay [1] amounted to 0.9%; in assay [3] it was 45.6%; in [4], 85.8%; in assay [6], 0.2%.
Take `Cc1cn([C@H]2C[C@H](O)[C@@H](COc3no[n+]([O-])c3S(=O)(=O)c3ccccc3)O2)c(=O)[nH]c1=O`: the CC50 in the assay with Hs578Bst (Homo sapiens) stood at 6.8 µM; in the assay with KBALB-STK, 4.8 µM; in the assay with 143B [2], 3.6 µM; in the assay with KBALB cell line it was 2800 nM; in the assay on 143B [5], 5.6 µM; in the assay with EMT6, 2000 nM. Also, the NO release in assay [1] is 2.2%; in assay [3], 20.9%; in assay [4] it was 36.8%; in [6] it was 2.2%.
